From ChEMBL document CHEMBL4699414, “Hit-to-lead optimization of novel benzimidazole phenylacetamides as broad spectrum trypanosomacides” (RSC Med Chem, 2020)

Experiments:
Trypanosoma cruzi = test: Antitrypanosomal activity against Trypanosoma cruzi infected in rat H9c2 infected with trypomastigotes from parasite-infected monkey LLC-MK2 cells measured after 72 hrs by DRAQ5 DNA dye based microscopic imaging analysis; format: functional, organism-based; details: H9c2, 72 h
[1] = Cytotoxicity against rat H9c2 cells assessed as reduction in cell viability; format: cell-based
[2] = Cytotoxicity against human HEK293 cells assessed as reduction in cell viability measured after 48 hrs by resazurin assay; format: cell-based
Procedure, shortened: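 HEK293 cells from ATCC; Alamar Blue viability read-out run per earlier method.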

[3] = Cytotoxicity against human HepG2 cells assessed as reduction in cell viability measured after 48 hrs by CellTiter-Glo assay; format: cell-based
Procedure, shortened: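 HepG2 human hepatoma cells from GSK Biological Reagents and Assay Development (Stevenage, UK); viability read-out per earlier method.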

[4] = Lipophilicity, logP of the compound; format: physicochemical; details: octanol/water
[5] = test system: Trypanosoma brucei brucei; test: Antitrypanosomal activity against Trypanosoma brucei brucei Lister 427 assessed as parasite growth inhibition measured after 48 hrs by alamar blue assay; details: Lister 427, 48 h

## O=C(Cn1ccnc1[N+](=O)[O-])NCc1ccccc1 [BENZNIDAZOLE]
Trypanosoma cruzi
  IC50: 1.58 µM
[1]
  CC50: 31.6 µM

## CCCCn1c(NC(=O)Cc2ccc(Cl)cc2)nc2ccccc21
[2]
  CC50 at 48 h: > 83 µM
Trypanosoma cruzi
  IC50: 1.6 µM
[1]
  CC50: 13 µM
[3]
  CC50 at 48 h: > 50 µM
[4]
  logP: 5.2
[5]
  IC50: 4.4 µM

## CCCn1c(NC(=O)Cc2ccccc2Cl)nc2ccccc21
[2]
  CC50 at 48 h: 14 µM
Trypanosoma cruzi
  IC50: 2 µM
[1]
  CC50: 25 µM
[3]
  CC50 at 48 h: 25 µM
[4]
  logP: 4.7
[5]
  IC50: 2.3 µM

## CCCn1c(NC(=O)Cc2ccc(Cl)cc2)nc2cc(Br)ccc21
[2]
  CC50 at 48 h: > 83 µM
Trypanosoma cruzi
  IC50: 0.79 µM
[1]
  CC50: > 50 µM
[4]
  logP: 5.5
[5]
  IC50: 16 µM

## CCCn1c(NC(=O)Cc2ccc(Cl)cc2)nc2c(OC)cccc21
[2]
  CC50 at 48 h: > 83 µM
Trypanosoma cruzi
  IC50: 3.2 µM
[1]
  CC50: > 50 µM
[3]
  CC50 at 48 h: > 50 µM
[4]
  logP: 4.6
[5]
  IC50: > 83 µM

## CCCn1c(NC(=O)Cc2ccc(OC(C)=O)cc2)nc2ccccc21
[2]
  CC50 at 48 h: > 83 µM
Trypanosoma cruzi
  IC50: 32 µM
[1]
  CC50: > 50 µM
[3]
  CC50 at 48 h: > 50 µM
[4]
  logP: 3.7
[5]
  IC50: 14 µM

## CCCn1c(NC(=O)Cc2cccc(OC)c2)nc2ccccc21
[2]
  CC50 at 48 h: > 83 µM
Trypanosoma cruzi
  IC50: 4 µM
[1]
  CC50: > 50 µM
[3]
  CC50 at 48 h: > 50 µM
[4]
  logP: 4
[5]
  IC50: 4.3 µM

## CCCn1c(NC(=O)Cc2ccc(Br)cc2)nc2ccccc21
[2]
  CC50 at 48 h: > 83 µM
Trypanosoma cruzi
  IC50: 2 µM
[1]
  CC50: > 50 µM
[3]
  CC50 at 48 h: > 50 µM
[4]
  logP: 4.9
[5]
  IC50: 5 µM

## N=C(N)c1ccc(OCCCCCOc2ccc(C(=N)N)cc2)cc1 [PENTAMIDINE]
[2]
  CC50 at 48 h: 0.67 µM
[5]
  IC50: 0.014 µM

## Cn1c(NC(=O)Cc2ccc(Cl)cc2)nc2ccccc21
[2]
  CC50 at 48 h: > 83 µM
Trypanosoma cruzi
  IC50: 3.2 µM
[1]
  CC50: > 50 µM
[3]
  CC50 at 48 h: > 50 µM
[4]
  logP: 3.8
[5]
  IC50: 3.8 µM

## CCCn1c(NC(=O)Cc2ccc(F)cc2)nc2ccccc21
[2]
  CC50 at 48 h: > 83 µM
Trypanosoma cruzi
  IC50: 2.5 µM
[1]
  CC50: > 50 µM
[3]
  CC50 at 48 h: > 50 µM
[4]
  logP: 4.3
[5]
  IC50: 2.5 µM

## CCCn1c(C(=O)NCc2ccc(Cl)cc2)nc2ccccc21
[2]
  CC50 at 48 h: > 83 µM
Trypanosoma cruzi
  IC50: 10 µM
[1]
  CC50: 16 µM
[3]
  CC50 at 48 h: > 50 µM
[4]
  logP: 4.1
[5]
  IC50: > 83 µM

## CCCn1c(NC(=O)Cc2ccc(Cl)cc2)nc2ccc(Cl)cc21
[2]
  CC50 at 48 h: > 83 µM
Trypanosoma cruzi
  IC50: 0.5 µM
[1]
  CC50: 6.3 µM
[3]
  CC50 at 48 h: > 50 µM
[4]
  logP: 5.3
[5]
  IC50: 2.4 µM

## CCCn1c(NC(=O)Cc2cccc(Cl)c2)nc2ccccc21
[2]
  CC50 at 48 h: 15 µM
Trypanosoma cruzi
  IC50: 1.6 µM
[1]
  CC50: > 50 µM
[3]
  CC50 at 48 h: > 50 µM
[4]
  logP: 4.7
[5]
  IC50: 3.6 µM

## CCCn1c(NC(=O)Cc2cccc(F)c2)nc2ccccc21
[2]
  CC50 at 48 h: > 83 µM
Trypanosoma cruzi
  IC50: 2 µM
[1]
  CC50: > 50 µM
[3]
  CC50 at 48 h: > 50 µM
[4]
  logP: 4.3
[5]
  IC50: 3.2 µM

## CCCn1c(NC(=O)Cc2ccc(O)cc2)nc2ccccc21
[2]
  CC50 at 48 h: > 83 µM
Trypanosoma cruzi
  IC50: 40 µM
[1]
  CC50: > 50 µM
[3]
  CC50 at 48 h: > 50 µM
[4]
  logP: 3.8
[5]
  IC50: > 83 µM

## CCCCCCCCC(=O)Nc1nc2ccccc2n1CCC
[2]
  CC50 at 48 h: > 83 µM
Trypanosoma cruzi
  IC50: 2.5 µM
[1]
  CC50: 20 µM
[3]
  CC50 at 48 h: > 50 µM
[4]
  logP: 5.7
[5]
  IC50: 7.3 µM

## CCCn1c(NC(=O)Cc2cccc(C)c2)nc2ccccc21
[2]
  CC50 at 48 h: 15 µM
Trypanosoma cruzi
  IC50: 2 µM
[1]
  CC50: > 50 µM
[3]
  CC50 at 48 h: > 50 µM
[4]
  logP: 4.6
[5]
  IC50: 3.6 µM

## CCCn1c(NC(=O)CCc2ccccc2)nc2ccccc21
[2]
  CC50 at 48 h: 14 µM
Trypanosoma cruzi
  IC50: 5 µM
[1]
  CC50: > 50 µM
[3]
  CC50 at 48 h: > 50 µM
[4]
  logP: 4.6
[5]
  IC50: 3.5 µM

## CCCn1c(NC(=O)Cc2ccc(-c3ccccc3)cc2)nc2ccccc21
[2]
  CC50 at 48 h: > 83 µM
Trypanosoma cruzi
  IC50: 1 µM
[1]
  CC50: > 50 µM
[3]
  CC50 at 48 h: > 50 µM
[4]
  logP: 5.8
[5]
  IC50: 3.4 µM

## CCCCC(=O)Nc1nc2ccccc2n1CCC
[2]
  CC50 at 48 h: 2.6 µM
Trypanosoma cruzi
  IC50: 13 µM
[1]
  CC50: 25 µM
[3]
  CC50 at 48 h: > 50 µM
[4]
  logP: 3.9
[5]
  IC50: 11 µM

## CCCn1c(NC(=O)Cc2ccc3ccccc3c2)nc2ccccc21
[2]
  CC50 at 48 h: > 83 µM
Trypanosoma cruzi
  IC50: 1.3 µM
[1]
  CC50: > 50 µM
[3]
  CC50 at 48 h: 25 µM
[4]
  logP: 5.1
[5]
  IC50: 5.5 µM

## CCCn1c(NC(=O)Cc2ccc(OC(F)(F)F)cc2)nc2ccccc21
[2]
  CC50 at 48 h: > 83 µM
Trypanosoma cruzi
  IC50: 1 µM
[1]
  CC50: 10 µM
[3]
  CC50 at 48 h: > 50 µM
[4]
  logP: 5.6
[5]
  IC50: 3.2 µM

## CCCn1c(NC(=O)Cc2cccc(Br)c2)nc2ccccc21
[2]
  CC50 at 48 h: > 83 µM
Trypanosoma cruzi
  IC50: 1 µM
[1]
  CC50: > 50 µM
[3]
  CC50 at 48 h: > 50 µM
[4]
  logP: 4.9
[5]
  IC50: 2.9 µM

## O=C(Cc1ccc(Cl)cc1)Nc1nc2ccccc2[nH]1
[2]
  CC50 at 48 h: > 83 µM
Trypanosoma cruzi
  IC50: 50 µM
[1]
  CC50: > 50 µM
[3]
  CC50 at 48 h: > 50 µM
[4]
  logP: 3.6

## CCCn1c(NC(=O)/C=C/c2ccccc2)nc2ccccc21
[2]
  CC50 at 48 h: > 83 µM
Trypanosoma cruzi
  IC50: 1.3 µM
[1]
  CC50: 20 µM
[3]
  CC50 at 48 h: 40 µM
[4]
  logP: 4.6
[5]
  IC50: 2.1 µM

## CCCn1c(NC(=O)Cc2ccccc2C)nc2ccccc21
[2]
  CC50 at 48 h: > 83 µM
Trypanosoma cruzi
  IC50: 2.5 µM
[1]
  CC50: > 50 µM
[3]
  CC50 at 48 h: > 50 µM
[4]
  logP: 4.6
[5]
  IC50: 2.6 µM

## CCCn1c(NC(=O)Cc2ccc(Cl)cc2)nc2cccc(C)c21
[2]
  CC50 at 48 h: > 83 µM
Trypanosoma cruzi
  IC50: 1.3 µM
[1]
  CC50: > 50 µM
[3]
  CC50 at 48 h: > 50 µM
[4]
  logP: 5.2
[5]
  IC50: 9.4 µM

## CCCn1c(NC(=O)Cc2ccc(Cl)cc2)nc2cccc(Br)c21
[2]
  CC50 at 48 h: > 83 µM
[4]
  logP: 5.5
[5]
  IC50: 2.8 µM

## CCn1c(NC(=O)Cc2ccc(Cl)cc2)nc2ccccc21
[2]
  CC50 at 48 h: > 83 µM
Trypanosoma cruzi
  IC50: 2.5 µM
[1]
  CC50: 40 µM
[3]
  CC50 at 48 h: > 50 µM
[4]
  logP: 4.2
[5]
  IC50: 3.1 µM

## CCCn1c(NC(=O)Nc2ccc(Cl)cc2)nc2ccccc21
[2]
  CC50 at 48 h: 5.2 µM
Trypanosoma cruzi
  IC50: 2.5 µM
[1]
  CC50: > 50 µM
[3]
  CC50 at 48 h: 40 µM
[4]
  logP: 4.8
[5]
  IC50: 5.4 µM

## CCCn1c(NC(=O)Cc2ccc(Cl)nc2)nc2ccccc21
[2]
  CC50 at 48 h: > 83 µM
Trypanosoma cruzi
  IC50: 7.9 µM
[1]
  CC50: > 50 µM
[3]
  CC50 at 48 h: > 50 µM
[4]
  logP: 3.7
[5]
  IC50: > 83 µM

## CCCn1c(NC(=O)Cc2ccc(Cl)cc2)nc2ccc(Br)cc21
[2]
  CC50 at 48 h: > 83 µM
Trypanosoma cruzi
  IC50: 0.4 µM
[1]
  CC50: 13 µM
[3]
  CC50 at 48 h: > 50 µM
[4]
  logP: 5.5
[5]
  IC50: 1.5 µM

## COc1ccc(C[C@H](N)C(=O)N[C@H]2[C@@H](O)[C@H](n3cnc4c(N(C)C)ncnc43)O[C@@H]2CO)cc1 [PUROMYCIN]
[2]
  CC50 at 48 h: 0.23 µM
[5]
  IC50: 0.038 µM

## CCCn1c(NC(=O)Cc2ccc(Cl)cc2)nc2ccc(C)cc21
[2]
  CC50 at 48 h: > 83 µM
[4]
  logP: 5.2
[5]
  IC50: 15 µM

## CCCc1c(NC(=O)Cc2ccc(Cl)cc2)ncc2ccccc12
Trypanosoma cruzi
  IC50: 0.5 µM
[1]
  CC50: 3.2 µM
[3]
  CC50 at 48 h: 7.94 µM
[4]
  logP: 5.4

## N=C(N)c1ccc(/N=N/Nc2ccc(C(=N)N)cc2)cc1 [DIMINAZENE DIACETURATE]
[2]
  CC50 at 48 h: 38.5 µM
[5]
  IC50: 0.087 µM
